These results are taken from ChEMBL document CHEMBL1151952, “Biologically active cannabinoids from high-potency Cannabis sativa” (J Nat Prod, 2009).

Molecules are shown by their SMILES. pIC50: −log10 of the molar value.

Series [1] concerns Staphylococcus aureus. In words: Antibacterial activity against Staphylococcus aureus ATCC 29213 by alamar blue assay. The format is functional, organism-based. The settings on record: for pIC50: Staphylococcus aureus, ATCC 29213, read-out: IC50.
The subject of series [2] is Mycobacterium intracellulare. The experiment in a line: Antibacterial activity against Mycobacterium intracellular ATCC 23068 after 68 to 72 hrs by alamar blue assay. The format is functional, organism-based. The settings on record: for pIC50: Mycobacterium intracellulare, ATCC 23068, read-out: IC50.
The test system of series [3] is Vero. In words: Cytotoxicity against african green monkey Vero cells up to 10 ug/mL by neutral red method. The series is classed as cell-based. Particulars: chlorocebus sabaeus; call rule not given here.
Series [4] deals with Plasmodium falciparum. In words: Antiplasmodial activity against Plasmodium falciparum W2. The format is functional, organism-based. Particulars: for pIC50: Plasmodium falciparum, W2, read-out: IC50.
Series [5] has as its system Candida albicans. The experiment in a line: Antifungal activity against Candida albicans ATCC 90028 after 18 to 24 hrs by alamar blue assay. The series is classed as functional, organism-based. The settings on record: for pIC50: Candida albicans, ATCC 90028, read-out: IC50.
Series [6] relates to Escherichia coli. The experiment in a line: Antibacterial activity against Escherichia coli ATCC 35218 after 18 to 24 hrs by alamar blue assay. The series is classed as functional, organism-based.
Series [7] has as its system Plasmodium falciparum. The experiment in a line: Antiplasmodial activity against Plasmodium falciparum D6. The format is functional, organism-based. The settings on record: for pIC50: Plasmodium falciparum, D6, read-out: IC50.
Series [8] relates to Staphylococcus aureus. The experiment in a line: Antibacterial activity against methicillin-resistant Staphylococcus aureus ATCC 33591 after 18 to 24 hrs by alamar blue assay. The format is functional, organism-based.
Series [9] has as its system Leishmania donovani. The experiment in a line: Antileishmanial activity against Leishmania donovani. The series is classed as functional, organism-based. In outline: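 Leishmania donovani assay; IC50 and IC90 are the test concentrations that kill 50% and 90% of cells, relative to solvent controls.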
Series [10] relates to Pichia kudriavzevii. In words: Antifungal activity against Candida krusei ATCC 6258 by alamar blue assay. The series is classed as functional, organism-based.

As for `C=C(C)C(O)CCC1(C)C=Cc2c(O)cc(CCCCC)cc2O1` (racemic), the pIC50 in series [1] was 4.53; in series [5], 4.22; in series [8], 4.61; in [10], 4.22. For the same molecule, the IC50 entry in series [2], in series [4], in [6] and in series [7] was “Not Active” in each case. The Activity result in [3] is “Non-toxic”. The molecule also had an IC90 in series [9] of 96.8 µM.

For `N=C(N)c1ccc(OCCCCCOc2ccc(C(=N)N)cc2)cc1` [PENTAMIDINE], in series [9], the pIC50 was 5.42 and the IC90 is 19.1 µM.

For the molecule `CCCCCc1cc2c(c(O)c1C(=O)O)-c1cc(C)c(O)cc1C(C)(C)O2` [8-HYDROXYCANNABINOLIC ACID A], the pIC50 in series [1] was 5.46; in series [6] (Escherichia coli, ATCC 35218, read-out: IC50), 4.27; in series [10] it was 4.27. Moreover, the IC50 entry in series [2] and in series [5] was “Not Active” in each case. The Activity entry in series [3] is “Non-toxic”.

As for `CCCCCc1c(C/C=C(\C)CCC=C(C)C)c(O)cc(O)c1OC(C)=O`, the negative-log IC50 (pIC50) was 4.91 in series [1], 5.17 in series [8], 4.37 in series [9] and 4.27 in series [10]. For the same molecule, the IC50 entry in [2], in series [4], in [5], in series [6] and in [7] was “Not Active” each time. For the same molecule, in series [3], the Activity result is on record as “Non-toxic”. Moreover, the IC90 in series [9] was 85.4 µM.

Turning to `CCCCCc1cc(O)c(C/C=C(\C)CCC=C(C)C)c(OC(C)=O)c1O`, the IC50 entry in [1], in [2], in series [5] and in series [6] was “Not Active” each time. For the same molecule, in series [3], the Activity result is “Non-toxic”. The pIC50 in series [4] is 5.17; in [7], 5.14; in series [8], 4.27; in [9], 4.97. This molecule also had an IC90 in [9] of 18.7 µM.

On to `CCCCCc1cc(O)c2c(c1)OC(C)(C)c1cc(O)c(C)cc1-2`, for which the pIC50 is 4.51 in series [2] and 5.34 in series [5]. Besides, the Activity result in series [3] is “Non-toxic”. Besides, the IC50 entry in series [6] is on record as “Not Active”.

In series [10], `C[C@@H]1[C@H](O)[C@@H](C)/C=C/C=C/C=C/C=C/C=C/C=C/C=C/[C@H](O[C@@H]2O[C@H](C)[C@@H](O)[C@H](N)[C@@H]2O)C[C@@H]2O[C@](O)(C[C@@H](O)C[C@@H](O)[C@H](O)CC[C@@H](O)C[C@@H](O)CC(=O)O[C@H]1C)C[C@H](O)[C@H]2C(=O)O` [AMPHOTERICIN B] showed a pIC50 of 6.15.

Turning to `O=C(O)c1cn(C2CC2)c2cc(N3CCNCC3)c(F)cc2c1=O` [CIPROFLOXACIN], the pIC50 in [2] was 5.82.

As for `CCCCCc1cc(O)c2c(c1OC(C)=O)OC(C)(CCC=C(C)C)C=C2` (racemic), the Activity entry in series [3] is listed as “Non-toxic”. Also, the pIC50 in series [4] was 5.40; in [7], 5.14; in series [9] it was 4.39. This molecule also returned an IC90 in [9] of 91.3 µM.
